How the values were obtained:
A549 = test: Cytotoxicity against human A549 cells by sulforhodamine B bioassay; format: functional, cell-based
Outline: (§1)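 Sulforhodamine B assay on cultured human tumor cell lines A549, SK-OV-3, A498 and HCT15. Run at the Korea Research Institute of Chemical Technology.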

[1] = Cytotoxicity against human SKOV3 cells by sulforhodamine B bioassay; format: functional, cell-based; details: SK-OV-3; outline: as §1
[2] = Cytotoxicity against human HCT15 cells by sulforhodamine B bioassay; format: functional, cell-based; details: HCT-15; outline: as §1
[3] = Cytotoxicity against mouse BV2 cells by MTT assay; design: concentration or dose not given beside the values; details: bv-2
[4] = Antineuroinflammatory activity against mouse BV2 cells assessed as inhibition of LPS-induced NO production treated with compound 30 mins and challenged with LPS for 24 hrs; details: BV-2
SK-MEL-2 = test: Cytotoxicity against human SK-MEL-2 cells by sulforhodamine B bioassay; format: functional, cell-based

Compound `O=C(/C=C/c1ccc(O)cc1)O[C@H]1[C@H](O[C@@H]2CCCC[C@H]2O)O[C@H](CO)[C@@H](O)[C@@H]1O` has an IC50 (A549) greater than 10 µM, an IC50 [1] greater than 10 µM and an IC50 [2] greater than 10 µM. For the same compound, the Activity [3] was 107.2% and the IC50 [4] was 20.5 µM.

In the case of `O=C(/C=C\c1ccc(O)cc1)O[C@H]1[C@H](O[C@@H]2CCCC[C@H]2O)O[C@H](CO)[C@@H](O)[C@@H]1O`, the IC50 (A549) is reported as greater than 10 µM, the IC50 [1] is reported as greater than 10 µM and the IC50 [2] is reported as greater than 10 µM. The Activity [3] was 102.5% and the IC50 [4] was 6.6 µM.

With `O=C(/C=C/c1ccc(O)cc1)OC[C@H]1O[C@@H](O[C@@H]2CCCC[C@H]2O)[C@H](O)[C@@H](O)[C@@H]1O` the IC50 (A549) was greater than 10 µM, the IC50 [1] was greater than 10 µM and the IC50 [2] was greater than 10 µM. The Activity [3] was 100.7% and the IC50 [4] was 14.8 µM.

For `O=C(/C=C\c1ccc(O)cc1)OC[C@H]1O[C@@H](O[C@@H]2CCCC[C@H]2O)[C@H](O)[C@@H](O)[C@@H]1O`, the IC50 (A549) was greater than 10 µM, the IC50 [1] was greater than 10 µM and the IC50 [2] was greater than 10 µM.

`O=C(OC[C@H]1O[C@@H](O[C@@H]2CCCC[C@H]2O)[C@H](O)[C@@H](O)[C@@H]1O)c1ccc(O)cc1` showed an IC50 (A549) greater than 10 µM, an IC50 [1] greater than 10 µM and an IC50 [2] greater than 10 µM.

For `O=C(/C=C/c1ccc(O)cc1)O[C@H]1[C@H](O[C@H]2CCCC[C@@H]2O)O[C@H](CO)[C@@H](O)[C@@H]1O`, the IC50 (A549) was greater than 10 µM, the IC50 [1] was greater than 10 µM and the IC50 [2] was greater than 10 µM. It also gave an Activity [3] of 93.6% and an IC50 [4] of 15.5 µM.

`O=C(/C=C\c1ccc(O)cc1)O[C@@H]1[C@H](O[C@H]2CCCC[C@@H]2O)O[C@H](CO)[C@@H](O)[C@H]1O` showed an IC50 (A549) greater than 10 µM, an IC50 [1] greater than 10 µM and an IC50 [2] greater than 10 µM. It also gave an Activity [3] of 96.2% and an IC50 [4] of 18.1 µM.

In the case of `O=C(/C=C\c1ccc(O)cc1)O[C@@H]1[C@H](O[C@@H]2CCCC[C@@H]2O)O[C@H](CO)[C@@H](O)[C@H]1O`, the IC50 (A549) is reported as greater than 10 µM, the IC50 [1] is reported as greater than 10 µM and the IC50 [2] is reported as greater than 10 µM.

Compound `O=C(/C=C/c1ccc(O)cc1)O[C@H]1[C@H](O[C@H]2CCCC[C@H]2O)O[C@H](CO)[C@@H](O)[C@@H]1O` has an IC50 (A549) greater than 10 µM, an IC50 [1] greater than 10 µM and an IC50 [2] greater than 10 µM.

With `O=C(/C=C\c1ccc(O)cc1)O[C@H]1[C@H](O[C@H]2CCCC[C@H]2O)O[C@H](CO)[C@@H](O)[C@@H]1O` the IC50 (A549) was greater than 10 µM, the IC50 [1] was greater than 10 µM and the IC50 [2] was greater than 10 µM.

Work on `O=C(/C=C/c1ccc(O)cc1)OC[C@H]1O[C@@H](O[C@H]2CCCC[C@H]2O)[C@H](O)[C@@H](O)[C@@H]1O` yielded an IC50 (A549) greater than 10 µM, an IC50 [1] greater than 10 µM and an IC50 [2] greater than 10 µM.

Work on `O=C(/C=C\c1ccc(O)cc1)OC[C@H]1O[C@@H](O[C@H]2CCCC[C@H]2O)[C@H](O)[C@@H](O)[C@@H]1O` yielded an IC50 (A549) greater than 10 µM, an IC50 [1] greater than 10 µM and an IC50 [2] greater than 10 µM.

With `O=C(/C=C/c1ccc(O)cc1)O[C@H]1[C@H](O[C@@H]2CCCC[C@@H]2O)O[C@H](CO)[C@@H](O)[C@@H]1O` the IC50 (A549) was greater than 10 µM, the IC50 [1] was greater than 10 µM and the IC50 [2] was greater than 10 µM.

For `COc1cccc2c1C(=O)c1c(O)c3c(c(O)c1C2=O)C[C@@](O)(C(=O)CO)C[C@@H]3O[C@H]1C[C@H](N)[C@H](O)[C@H](C)O1` [DOXORUBICIN], the IC50 (A549) was 0.0014 µM, the IC50 [1] was 0.0217 µM and the IC50 (SK-MEL-2) was 0.0025 µM. For the same compound, the IC50 [2] was 0.108 µM.

For `CNC(=N)NCCC[C@H](N)C(=O)O` [TILARGININE], the Activity [3] was 99.8% and the IC50 [4] was 24.3 µM.

Source: ChEMBL document CHEMBL3352724, “Phenolic Glycosides from the Twigs of Salix glandulosa” (J Nat Prod, 2014)
